Laboratory results reported in ChEMBL document CHEMBL1132588, “Synthesis, CoMFA analysis, and receptor docking of 3,5-diacyl-2, 4-dialkylpyridine derivatives as selective A3 adenosine receptor antagonists” (J Med Chem, 1999).

What was measured:
[1] = biological target: T1, Adenosine receptor A3 (Homo sapiens) (UniProt P0DMS8); experiment: (§1) Displacement of specific [125 I]AB-MECA binding at human Adenosine A3 receptor expressed in HEK cells; assay type: cell-based; conditions: HEK293
T1 sequence (whole entry): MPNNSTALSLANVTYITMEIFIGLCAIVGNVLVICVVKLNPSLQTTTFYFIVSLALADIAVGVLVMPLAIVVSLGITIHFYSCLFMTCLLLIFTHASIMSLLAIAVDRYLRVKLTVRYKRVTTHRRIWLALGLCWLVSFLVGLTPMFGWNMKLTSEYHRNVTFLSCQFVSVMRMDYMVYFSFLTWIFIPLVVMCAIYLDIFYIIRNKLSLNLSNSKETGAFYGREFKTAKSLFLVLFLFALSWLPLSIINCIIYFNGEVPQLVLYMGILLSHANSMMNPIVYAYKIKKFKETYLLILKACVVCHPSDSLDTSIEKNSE

Adenosine receptor A2a = Adenosine receptor A2a (Rattus norvegicus, UniProt P30543); experiment: Inhibition of [3H]-CGS- 21680 binding to Adenosine A2A receptor in rat striatal membranes.; assay type: cell membranes, Membrane
Adenosine receptor A2a, sequence (P30543 whole entry): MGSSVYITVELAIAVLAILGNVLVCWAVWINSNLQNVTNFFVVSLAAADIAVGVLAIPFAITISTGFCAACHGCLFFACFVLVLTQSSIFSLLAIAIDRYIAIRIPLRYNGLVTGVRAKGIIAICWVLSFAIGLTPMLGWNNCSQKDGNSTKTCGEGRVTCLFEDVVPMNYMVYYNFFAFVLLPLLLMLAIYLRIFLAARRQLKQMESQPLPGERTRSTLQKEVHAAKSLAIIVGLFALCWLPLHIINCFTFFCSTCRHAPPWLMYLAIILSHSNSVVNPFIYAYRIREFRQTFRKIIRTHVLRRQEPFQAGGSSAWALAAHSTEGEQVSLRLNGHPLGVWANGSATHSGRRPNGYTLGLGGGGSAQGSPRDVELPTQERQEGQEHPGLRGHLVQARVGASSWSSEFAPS

Adenosine receptor A1 = biological target: T2, Adenosine receptor A1 (Rattus norvegicus, UniProt P25099); experiment: (§2) Displacement of specific [3H]-CGS- 21680R-PIA binding to Adenosine A1 receptor in rat brain membranes.; assay type: cell membranes; conditions: in the assay text read “[3H]R-PIA” for “[3H]-CGS- 21680R-PIA”
T2 sequence (P25099 whole entry): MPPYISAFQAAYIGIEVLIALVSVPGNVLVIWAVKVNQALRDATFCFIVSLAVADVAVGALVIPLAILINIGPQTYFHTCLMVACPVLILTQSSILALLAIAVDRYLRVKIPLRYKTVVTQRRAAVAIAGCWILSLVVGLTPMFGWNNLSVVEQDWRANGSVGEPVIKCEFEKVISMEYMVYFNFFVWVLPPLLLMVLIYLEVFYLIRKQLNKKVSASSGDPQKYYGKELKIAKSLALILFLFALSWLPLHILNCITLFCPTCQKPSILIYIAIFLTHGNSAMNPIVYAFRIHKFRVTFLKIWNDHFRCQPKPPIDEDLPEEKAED
In short: (§3)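 A1 binding used [3H]R-PIA on rat cerebral cortex membranes. Adenosine deaminase (3 units/mL) was included in membrane preparation, in a 30 min preincubation at 30 °C, and throughout radioligand incubation. Competitors were DMSO stocks diluted in buffer, with DMSO never above 2%.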

Adenosine receptor A3 [2] = biological target: T3, Adenosine receptor A3 (Homo sapiens, UniProt P0DMS8); experiment: as §1; assay type: cell-based, HEK293
T3 sequence (P0DMS8 whole entry): T1 sequence (whole entry)
In short: (§4)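 Membranes from HEK-293 cells stably expressing human A3 receptor (clone HS-21a), or from CHO cells stably expressing rat A3 receptor (rat: n = 3-5), in 50 mM Tris, 10 mM Mg2+, 1 mM EDTA, pH 8.0. Membranes at 0.3 mg protein/mL with [125I]AB-MECA at 0.3 nM final. Nonspecific binding defined with R-PIA. Competitors were dissolved in DMSO (≤2% final) and tested at ≥5 concentrations spanning 3 log units. Bound ligand was separated by GF/B filtration with three buffer rinses; Ki was derived.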

Rattus norvegicus [3] = species: Rattus norvegicus; experiment: Ratio of binding affinities for rat A1 receptor against human A3 receptor, [Ki(rA1) / Ki (hA3)].
In short: (§5)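 Ratio of Ki values from binding assays. For A3, [125I]AB-MECA (final 0.3 nM) bound membranes of HEK-293 cells expressing human A3 (clone HS-21a) or CHO cells expressing rat A3, in Tris/Mg2+/EDTA buffer at pH 8.0. For rat A1, [3H]R-PIA bound cerebral cortex membranes, with adenosine deaminase (3 units/mL) present, including a 30 min preincubation at 30 °C.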

[4] = biological target: Adenosine receptor A2a (Rattus norvegicus) (UniProt P30543); experiment: (§6) Displacement of specific [3H]-CGS- 21680 binding to Adenosine A2A receptor in rat striatal membranes; assay type: cell membranes; conditions: Membrane
Adenosine receptor A2a (Rattus norvegicus), sequence (P30543 whole entry): as the sequence (P30543 whole entry) above
In short: (§7)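 Rat striatal membranes labelled with [3H]CGS 21680 for A2A binding. Adenosine deaminase (3 units/mL) was present during membrane preparation, during a 30 min preincubation at 30 °C, and during radioligand incubation. Competitors were dissolved in DMSO and diluted in buffer (DMSO ≤2%).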

[5] = biological target: T4, Adenosine receptor A1 (Rattus norvegicus) (UniProt P25099); experiment: as §2; assay type: cell membranes; conditions: concentration not given here; in short: as §3
T4 sequence (whole entry): T2 sequence (P25099 whole entry)

[6] = biological target: T1, Adenosine receptor A3 (Homo sapiens); experiment: as §1; assay type: cell-based; conditions: HEK293; concentration not given here; in short: as §4
[7] = biological target: Adenosine receptor A2a (Rattus norvegicus) (UniProt P30543); experiment: as §6; assay type: cell membranes; parameters: concentration or dose not given beside the values; conditions: Membrane, concentration not given here; in short: as §7
Adenosine receptor A3 [8] = biological target: T5, Adenosine receptor A3 (Rattus norvegicus, UniProt P28647); experiment: Displacement of specific [125I]AB-MECA binding at rat Adenosine A3 receptor stably expressed in CHO cells; assay type: cell-based
T5 sequence (P28647 whole entry): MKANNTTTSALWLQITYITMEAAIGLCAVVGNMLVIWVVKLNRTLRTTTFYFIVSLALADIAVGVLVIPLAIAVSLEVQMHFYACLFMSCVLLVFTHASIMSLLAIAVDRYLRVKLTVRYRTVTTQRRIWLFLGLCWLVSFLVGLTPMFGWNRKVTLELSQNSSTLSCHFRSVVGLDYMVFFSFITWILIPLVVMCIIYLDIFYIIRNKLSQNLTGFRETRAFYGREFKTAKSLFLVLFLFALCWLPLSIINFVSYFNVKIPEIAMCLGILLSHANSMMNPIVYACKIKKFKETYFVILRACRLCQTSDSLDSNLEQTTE

Rattus norvegicus [9] = species: Rattus norvegicus; experiment: Ratio of the binding affinities against rat A3 receptor / human A3 receptor, Ki(rA1) / Ki (hA3).; in short: as §5
Rattus norvegicus [10] = species: Rattus norvegicus; experiment: Ratio of the binding affinities against rat A3 receptor / rat A3 receptor, Ki(rA1) / Ki (rA3).; in short: as §5

SMILES	pKi [1]	Ki (Adenosine receptor A1) [nM]	Ki (Adenosine receptor A3 [2]) [nM]	further results
CCCOC(=O)c1c(-c2ccccc2)nc(CC)c(C(=O)SCC)c1CCCO	6.77			
CCOC(=O)c1c(CC)nc(-c2ccccc2)c(C(=O)OCC)c1C	6.92			
CCCOC(=O)c1c(-c2ccccc2)nc(CC)c(C(=O)SCC)c1CCO	6.58	9040	262	Ki (Adenosine receptor A2a): 10.3 nM; Ratio (Rattus norvegicus [3]): 35
CCCCc1nc(-c2ccccc2)c(C(=O)OCC)c(CC)c1C(=O)SCC	7.46			
CCOC(=O)c1c(-c2ccccc2)nc(CC)c2c1CCCNC2=O	5.7	5790	1990	Displacement [4]: < 10%
CCCc1c(C(=O)SCC)c(C)nc(-c2ccccc2)c1C(=O)OCC	6.71			
CCCOC(=O)c1c(C)nc(-c2ccccc2)c(C(=O)OCC)c1C	6.67			
CCNC(=O)c1c(C)nc(-c2ccccc2)c(C(=O)OCC)c1CC				inhibition [5]: < 10%; inhibition [6]: < 10%; inhibition [7]: < 10%
CCCOC(=O)c1c(CCC)c(C(=O)SCC)c(CC)[n+](C)c1-c1ccccc1	5.59			Ki (Adenosine receptor A3 [8]): 4260 nM; inhibition [5]: < 10%; inhibition [7]: < 10%; Ratio (Rattus norvegicus [3]): > 50; Ratio (Rattus norvegicus [9]): 2.1; Ratio (Rattus norvegicus [10]): > 23
CCCOC(=O)c1c(-c2ccccc2)nc(CC)c2c1CCSC2=O	7.6	16500	248	Ki (Adenosine receptor A2a): 67100 nM; Ki (Adenosine receptor A3 [8]): 2580 nM
CCCOC(=O)c1c(-c2cccc(F)c2)nc(CC)c(C(=O)SCC)c1CCC	7.54	8200	28.9	Ki (Adenosine receptor A2a): 28100 nM; Ratio (Rattus norvegicus [3]): 280
CCCOC(=O)c1c(-c2ccccc2)nc(CC)c2c1CCOC2=O		11200		inhibition [6]: < 10%; inhibition [7]: 20%
CCOC(=O)c1c(-c2ccccc2)nc(CCOC)c(C(=O)SCC)c1CC	7.77			
CCOC(=O)c1c(C)nc(C2CCCC2)c(C(=O)OCc2ccccc2)c1C#Cc1ccccc1	5.41			
CCCOC(=O)c1c(-c2ccccc2)nc(CCOCc2ccccc2)c(C(=O)SCC)c1CCC	6.96	16000	109	
CCCOC(=O)c1c(-c2ccccc2)nc(CC)c(C(=O)SCC2COC(C)(C)O2)c1CCC (stereo not drawn)			2640	inhibition [7]: < 10%; Ratio (Rattus norvegicus [3]): 2.2
CCOC(=O)c1c(C)nc(-c2ccccc2)c(C(=O)OCC)c1C(OC)OC	6.11			
CCCOC(=O)c1c(-c2ccccc2)nc(CC)c(C(=O)SCC(F)(F)F)c1CCC	7.74	8290	18.1	Ki (Adenosine receptor A2a): 6140 nM; Ki (Adenosine receptor A3 [8]): 495 nM; Ratio (Rattus norvegicus [3]): 460; Ratio (Rattus norvegicus [9]): 27; Ratio (Rattus norvegicus [10]): 17
CCCc1c(C(=O)SCC)c(CC)nc(-c2ccccc2)c1C(=O)OCCCF	8.01	6050	9.67	Ki (Adenosine receptor A2a): 9670 nM; Ki (Adenosine receptor A3 [8]): 512 nM; Ratio (Rattus norvegicus [3]): 630; Ratio (Rattus norvegicus [9]): 53; Ratio (Rattus norvegicus [10]): 12
CCOC(=O)c1c(C2CCCC2)nc(CC)c(C(=O)SCC)c1CC	5.47			
CCOC(=O)c1c(-c2ccccc2)nc(CC)c(C(=O)O)c1CC	5.89			
CCOC(=O)c1c(-c2ccccc2)nc(CC)c(C(=O)SCC)c1CC	7.67	41		Ratio (Rattus norvegicus [3]): > 3000; Ratio (Rattus norvegicus [9]): 21; Ratio (Rattus norvegicus [10]): > 100
CCCOC(=O)c1c(-c2cccc(Cl)c2)nc(CC)c(C(=O)SCCC)c1CC	8.1			
CCCOC(=O)c1c(-c2ccccc2)nc(CC)c(C(=O)SCCOC2CCCCO2)c1CCC (stereo not drawn)			517	inhibition [5]: 18%; inhibition [7]: < 10%
